Records with an inconclusive call do not appear.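 The calls were made as follows, unless noted: active = growth inhibition above 25% in both replicates, a cutoff set 3 SD above the mean; inconclusive = above 25% in only one replicate; inactive = the rest.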
Legend:
[1] = OD615 S. cerevisiae growth inhibition, permissive medium, pilot counter-assay, permissive growth control for S. cerevisiae lifespan shortening project (AID 705); conditions: OD615, 24 h, at 10 µM, active compounds read high
Outline: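 assay system = Saccharomyces cerevisiae strain carrying genetically modified DeaD replicative-lifespan system | technique = absorbance (optical density) at 615 nm | buffer or medium = permissive raffinose/galactose medium | timing = cells pre-grown 4 h, then 24 h compound exposure, 30 °C humidified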

[2] = Restrictive medium S. cerevisiae growth inhibition, OD615, pilot screen of yeast lifespan reduction project, restrictive growth control (AID 706;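 active = growth inhibition above a set limit, 3 SD over mean compound inhibition, in both replicates, cut at about 43% in these data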;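 also: modified DeaD lifespan yeast strain shifted to restrictive glucose medium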); conditions: OD615, 48 h, at 10 µM, active compounds read high
Outline: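 System: modified S. cerevisiae. Buffer or medium: CSMM-D glucose medium. Incubation: 4 h pre-growth plus 48 h compound exposure, 30 °C. Detection: absorbance (optical density) measured at 615 nm.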

[3] = viability gain of MRP-1-high H69AR cells under doxorubicin, pilot screen, MRP-1 activator project, CellTiter-Glo, duplicate (AID 807;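 active = viability increase at or above a cutoff of the median across tested compounds plus 3 SD, cut at about 8.5% in these data, passing the limit was not always enough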;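 also: compound pretreatment 18-22 h then 72 h combined with doxorubicin; 0% = doxorubicin alone and 100% = vehicle without doxorubicin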); conditions: H69AR viability with doxorubicin, CellTiter-Glo luminescence; at 10 µM; active compounds read high
[4] = growth suppression of beta-catenin knockout HCT116, pilot screen, human colon tumor cells (AID 823;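 active = cell viability at or below a set limit in both duplicate runs, the limit being the all-compound median minus 4 SD, cut at about 23% in these data, passing the limit was not always enough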;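 also: 0% = wells killed by 20 µM Hyamine and 100% = untreated DMSO cell wells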); conditions: CellTiter-Glo, 60 h, at 10 µM, active compounds read low
[5] = growth suppression of PTEN-deleted HCT116, pilot screen, cell-based, HCT116 clonal line, CellTiter-Glo (AID 824;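 active = viability at or below 27.92% in each of two runs, the all-compound median minus 4 SD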;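 also: 0% = 20 µM Hyamine control and 100% = vehicle cell control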); conditions: 60 h, at 10 µM, active compounds read low
[6] = inhibitors of the yeast RAM network, pilot screen, dse1pr::URA3 reporter, 5-FOA selection (AID 869;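 active = inhibition over a set limit, the all-compound mean plus 3 SD, in both replicate runs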;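 also: 0% = DMSO wells with no growth and 100% = 10 µM 1-NA-PP1 with full growth; RAM network block rescues cells from 5-FOA so hits raise OD615 growth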); conditions: S. cerevisiae dse1pr::URA3 5-FOA growth, OD615, 2 d; at 10 µM; active compounds read high; strain carries analog-sensitive mutant Cbk1 kinase
[7] = RAM signaling pathway blockade in yeast – S. cerevisiae, Pdr1DBD-CYC8 efflux-inhibited sensitized strain, primary screen (AID 1298;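 active = RAM network inhibition above 8.4% in each of two replicates, 3 SD over the compound average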;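 also: 0% = DMSO untreated cells without growth and 100% = 10 µM 1-NA-PP1 full growth; higher means more yeast growth rescued from 5-FOA killing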); conditions: S. cerevisiae cbk1-as DSE1-URA3 strain, 5-FOA growth OD615, 2 d; at 50 µM; active compounds read high

Cc1nc(=O)c(-c2ccccc2)c(C)n1CC1CCCO1 (configuration not stated)
inactive: growth inhibition [1] -7.12% | growth inhibition [2] -9.15% | viability increase [3] -2.44% | viability [4] 99.8% | viability [5] 96.4% | inhibition [6] 1.38% | RAM network inhibition [7] 0.16%

C1CCC2(CC1)C1=C(CCCC1)Nc1nnnn12
inactive: growth inhibition [1] -4.35% | growth inhibition [2] 1.16% | viability increase [3] -1.07% | viability [4] 93.5% | viability [5] 87.8% | inhibition [6] 2.16% | RAM network inhibition [7] 5.77%

COc1ccc(N(CC(=O)Nc2ccc3c(c2)OCO3)S(=O)(=O)c2ccccc2)c(OC)c1
inactive: growth inhibition [1] -7.79% | growth inhibition [2] -13.1% | viability increase [3] -2.07% | viability [4] 71.8% | viability [5] 75.6% | inhibition [6] 2.93% | RAM network inhibition [7] 9.79%

COc1ccc(C2C(C(=O)N3CCN(c4ccccc4)CC3)c3ccccc3C(=O)N2C)cc1OC (configuration not stated)
inactive: growth inhibition [1] -8.36% | growth inhibition [2] -14.2% | viability increase [3] -1.19% | viability [4] 97.1% | viability [5] 99.3% | inhibition [6] 1.28% | RAM network inhibition [7] 0.53%

Nc1nc(NC(=O)c2ccco2)nn1-c1ccccc1
inactive: growth inhibition [1] -11.7% | growth inhibition [2] 1.96% | viability increase [3] -2.61% | viability [4] 93.8% | viability [5] 98.6% | inhibition [6] -0.025% | RAM network inhibition [7] 5.17%

Cc1cc(=O)[nH]c(SCC(=O)NCCOc2ccccc2)n1
inactive: growth inhibition [1] -2.17% | growth inhibition [2] -1.72% | viability increase [3] -0.09% | viability [4] 102% | viability [5] 98.8% | inhibition [6] 1.02% | RAM network inhibition [7] 1.13%

CC1CCN(c2nc(-c3ccccc3)c(C#N)c(=O)[nH]2)CC1
inactive: growth inhibition [1] -10.1% | growth inhibition [2] -13.7% | viability increase [3] -0.55% | viability [4] 101% | viability [5] 92.1% | inhibition [6] 1.46% | RAM network inhibition [7] 2.74%

C=CCOc1ccc(/C=C/C(C)=N\O)cc1
inactive: growth inhibition [1] 3.48% | growth inhibition [2] 7.77% | viability increase [3] -3.27% | viability [4] 93.2% | viability [5] 96.3% | inhibition [6] 1.11% | RAM network inhibition [7] 9.15%

COc1ccccc1NC(=O)CSc1ncn[nH]1
inactive: growth inhibition [1] -3.71% | growth inhibition [2] -11% | viability increase [3] 1.06% | viability [4] 98.2% | viability [5] 101% | inhibition [6] -0.045% | RAM network inhibition [7] 2.9%

O=C(NCc1cccs1)C1CCCN1S(=O)(=O)c1ccccc1F (configuration not stated)
inactive: growth inhibition [1] -2.45% | growth inhibition [2] -6.33% | viability increase [3] -0.97% | viability [4] 102% | viability [5] 90.7% | inhibition [6] 0.91% | RAM network inhibition [7] 2.5%

COc1ccc2oc(-c3ccccc3)c(C(N)=O)c2c1
inactive: growth inhibition [1] 2.25% | growth inhibition [2] 11.4% | viability increase [3] -2.49% | viability [4] 99.1% | viability [5] 97.5% | inhibition [6] 0.53% | RAM network inhibition [7] 1.82%

CCOC(=O)N1CCN(C(=O)c2cc3c(=O)n(C)c4ccccc4c3n2C)CC1
inactive: growth inhibition [1] -9.54% | growth inhibition [2] 1.15% | viability increase [3] -2.85% | viability [4] 94.6% | viability [5] 89.9% | inhibition [6] 1.31% | RAM network inhibition [7] 0.42%

CC1(C)CC(=O)C(=CN2CCN(C(=O)c3ccco3)CC2)C(=O)C1
inactive: growth inhibition [1] -20.6% | growth inhibition [2] -9.23% | viability increase [3] 0.72% | viability [4] 100% | viability [5] 90.3% | inhibition [6] 2.93% | RAM network inhibition [7] 3.19%

O=S(=O)(c1cccc2cccnc12)N(CCO)CCO
inactive: growth inhibition [1] -15.2% | growth inhibition [2] -15.5% | viability increase [3] -0.99% | viability [4] 103% | viability [5] 101% | inhibition [6] 2.62% | RAM network inhibition [7] 2.69%

COC(=O)c1c(C)nn(-c2ccccc2)c1N
inactive: growth inhibition [1] -12.5% | growth inhibition [2] -19.5% | viability increase [3] -1.39% | viability [4] 108% | viability [5] 98.5% | inhibition [6] 1.2% | RAM network inhibition [7] -0.37%

CC(O)Cc1nsc(NC(=O)c2cccs2)n1 (configuration not stated)
inactive: growth inhibition [1] -11.4% | growth inhibition [2] -8.99% | viability increase [3] -0.55% | viability [4] 104% | viability [5] 100% | inhibition [6] 0.84% | RAM network inhibition [7] 0.26%

CCn1cc(C(=O)N2CCCC2)c(=O)c2cc(S(=O)(=O)N(C)C)ccc21
inactive: growth inhibition [1] -3.43% | growth inhibition [2] 6.6% | viability increase [3] 0.77% | viability [4] 106% | viability [5] 101% | inhibition [6] 0.825% | RAM network inhibition [7] 3.02%

COc1cc(NC(=O)c2cc3c(C)nc4ccccc4c3o2)cc(OC)c1OC
inactive: growth inhibition [1] 7.32% | growth inhibition [2] 13.2% | viability increase [3] -5.18% | viability [4] 86.2% | viability [5] 86.7% | inhibition [6] 0.93% | RAM network inhibition [7] 0.97%

CCc1cccc(C)c1NC(=O)CN1C(=O)c2ccccc2S1(=O)=O
inactive: growth inhibition [1] -7.37% | growth inhibition [2] 1.46% | viability increase [3] -0.23% | viability [4] 98.3% | viability [5] 93.2% | inhibition [6] 0.955% | RAM network inhibition [7] 4.79%

CCOC(=O)C1CCCN(C(=O)Cc2c(C(=O)O)[nH]c3ccccc23)C1 (configuration not stated)
inactive: growth inhibition [1] -7.59% | growth inhibition [2] -0.39% | viability increase [3] -0.1% | viability [4] 97.3% | viability [5] 96.9% | inhibition [6] 0.53% | RAM network inhibition [7] 3.59%

COC(=O)c1ccc(OCC(O)CN2CCC(C)CC2)cc1 (configuration not stated)
inactive: growth inhibition [1] -2.79% | growth inhibition [2] -3.85% | viability increase [3] -2.26% | viability [4] 92.3% | viability [5] 94.1% | inhibition [6] 0.835% | RAM network inhibition [7] 4.68%

CC1CCCN(Cc2nc3c(c(=O)n(C)c(=O)n3C)n2CC(=O)c2ccccc2)C1 (configuration not stated)
inactive: growth inhibition [1] -8.04% | growth inhibition [2] -16.3% | viability increase [3] -4.65% | viability [4] 78.2% | viability [5] 81.2% | inhibition [6] -0.325% | RAM network inhibition [7] 4.05%

CCOC(=O)N1CCN(c2nc(=S)n(-c3ccccc3)c(C)c2C(C)=O)CC1
inactive: growth inhibition [1] 14.8% | growth inhibition [2] 28.8% | viability increase [3] -1.09% | viability [4] 98.8% | viability [5] 101% | inhibition [6] 1.26% | RAM network inhibition [7] 2.67%

O=C(NC1CC1)c1ccc(CSCc2cccc(F)c2)o1
inactive: growth inhibition [1] 3.53% | growth inhibition [2] 3.37% | viability increase [3] -2.78% | viability [4] 82.3% | viability [5] 86.3% | inhibition [6] 1.08% | RAM network inhibition [7] 4.29%

CCC(=O)Nc1ccc(C(=O)n2nc(C)cc2C)cc1
inactive: growth inhibition [1] 15.8% | growth inhibition [2] 7.33% | viability increase [3] -2.24% | viability [4] 103% | viability [5] 98.9% | inhibition [6] 1.12% | RAM network inhibition [7] -0.72%

COc1ccccc1C(=O)NC(C)c1nc2ccccc2[nH]1 (configuration not stated)
inactive: growth inhibition [1] -3.51% | growth inhibition [2] -5.35% | viability increase [3] 2.18% | viability [4] 99% | viability [5] 93% | inhibition [6] 3.37% | RAM network inhibition [7] 1.06%

COC(=O)C(C)Sc1nnc(Cc2cc(=O)[nH]c(=O)[nH]2)n1-c1cc(C)ccc1C (configuration not stated)
inactive: growth inhibition [1] -5.62% | growth inhibition [2] 0.885% | viability increase [3] -1.25% | viability [4] 96% | viability [5] 90.3% | inhibition [6] 1.77% | RAM network inhibition [7] 0.62%

CCCCOc1ccc(-c2nc(-c3cccnc3)no2)cc1
inactive: growth inhibition [1] -3.21% | growth inhibition [2] 4.81% | viability increase [3] 4.19% | viability [4] 68.4% | viability [5] 82.9% | inhibition [6] 0.07% | RAM network inhibition [7] 2.29%

O=C(Cc1cc(=O)[nH]c(=O)[nH]1)NCC1CCCO1 (configuration not stated)
inactive: growth inhibition [1] 7.33% | growth inhibition [2] -1.15% | viability increase [3] 0.94% | viability [4] 106% | viability [5] 104% | inhibition [6] 0.945% | RAM network inhibition [7] 2.29%

CN(C(=O)c1ccc2c(c1)OCO2)C1(C(=O)NC2CCCCC2)CCCCC1
inactive: growth inhibition [1] -8.36% | growth inhibition [2] 0.39% | viability increase [3] -1.06% | viability [4] 90.6% | viability [5] 83.6% | inhibition [6] 1.91% | RAM network inhibition [7] 0.21%

CC(O)CSc1nc2c(c(=O)n(C)c(=O)n2C)n1CCCc1ccccc1 (configuration not stated)
inactive: growth inhibition [1] -7.62% | growth inhibition [2] -5.55% | viability increase [3] 0.66% | viability [4] 101% | viability [5] 96% | inhibition [6] 1.14% | RAM network inhibition [7] 5.17%

Cc1ccc(C2N(c3ccc(F)cc3)C(=O)C3CCCN32)cc1 (configuration not stated)
inactive: growth inhibition [1] -0.945% | growth inhibition [2] -4.53% | viability increase [3] -1.55% | viability [4] 89.4% | viability [5] 97.3% | inhibition [6] 2.21% | RAM network inhibition [7] 4.87%

Cc1onc(-c2ccccc2Cl)c1C(=O)Nc1ccc(S(=O)(=O)N2CCCC2)cc1
inactive: growth inhibition [1] 0.03% | growth inhibition [2] 9.99% | viability increase [3] -2.15% | viability [4] 86.3% | viability [5] 81.2% | inhibition [6] 1.72% | RAM network inhibition [7] 4.75%

O=C(Cn1c(=O)oc2cc(S(=O)(=O)N3CCCCCC3)ccc21)NC1CCCCCCC1
inactive: growth inhibition [1] -9.87% | growth inhibition [2] -14.8% | viability increase [3] -7.86% | viability [4] 95.2% | viability [5] 88.5% | inhibition [6] 4.98% | RAM network inhibition [7] 10.5%

CCOC(=O)N1CCC(N2C(=O)c3ccccc3C2Nc2cc(OC)c(OC)c(OC)c2)CC1 (configuration not stated)
inactive: growth inhibition [1] 6.9% | growth inhibition [2] 8.61% | viability increase [3] -4.12% | viability [4] 92.2% | viability [5] 79.2% | inhibition [6] 0.24% | RAM network inhibition [7] 0.78%

Cc1ccnc(SCCn2c(N3CCC(C)CC3)nc3c2c(=O)[nH]c(=O)n3C)n1
inactive: growth inhibition [1] -10.1% | growth inhibition [2] -6.83% | viability increase [3] -2.18% | viability [4] 106% | viability [5] 100% | inhibition [6] 0.24% | RAM network inhibition [7] -1.36%

Source: PubChem BioAssay
